Active and inactive are the calls of the source. No cut-off for these calls is given here.
Experiments:
Mus musculus [1] = experiment: Toxicity in mouse assessed as body weight at 400 mg/kg, po after 4 days; assay type: organism-based; design: dose 400 mg/kg, route oral; conditions: in vivo, 96 h
In short: (§1)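 Uninfected male Swiss mice, 8–10 per group, received by gavage either a single 400 mg/kg dose or 10 doses of 100 mg/kg (vehicle water with 10% Tween-80). GOT, GPT and urea were measured directly in blood with the Reflotron system, and body weight was recorded. Single-dose toxicity was analyzed 4 days after treatment.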

Mus musculus [2] = experiment: Toxicity in mouse assessed as GPT level in blood at 400 mg/kg, po after 4 days; assay type: organism-based; design: dose 400 mg/kg, route oral; conditions: in vivo, 96 h; in short: as §1
Mus musculus [3] = experiment: Toxicity in mouse assessed as urea level in blood at 400 mg/kg, po after 4 days; assay type: organism-based; design: dose 400 mg/kg, route oral; conditions: in vivo, 96 h; in short: as §1
Trypanosoma cruzi [4] = experiment: Antitrypanosomal activity against Trypanosoma cruzi infected in mouse assessed as reduction in inflammatory foci in cardiac muscle at 100 mg/kg, po after 6 days post infection; assay type: functional, organism-based; design: dose 100 mg/kg; conditions: Muscle tissue
In short: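 Infected mice were dosed by gavage at 100 mg/kg daily for 10 days from dpi 6. Two mice per group were euthanized at 14 dpi. Paraffin heart sections were stained with hematoxylin-eosin. Under a 40× objective, parasite nests and inflammatory foci (≥10 mononuclear cells) were counted per mm2 over 30 fields.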

Trypanosoma cruzi [5] = experiment: Antitrypanosomal activity against Trypanosoma cruzi amastigotes infected in mouse peritoneal macrophages assessed as endocytic index at 30 uM after 1-4 days; assay type: functional, organism-based
In short: (§2)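 Swiss mouse peritoneal macrophages (3 × 10^5/well) were plated for 24 h, then infected with Y-strain trypomastigotes (10:1) in DMEM with 10% FCS for 3 h. Free parasites were washed off, and compounds were added at 2.5–30 µM final for 1–4 days. Cells were fixed in Bouin's solution and stained with Giemsa. Percent infection and endocytic index (parasites/100 cells) were counted, and IC50 was derived. Three independent experiments.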

Trypanosoma cruzi [6] = experiment: Antitrypanosomal activity against Trypanosoma cruzi amastigotes infected in mouse peritoneal macrophages assessed as inhibition of infection at 30 uM after 1-4 days; assay type: functional, organism-based; in short: as §2
[7] = Cytotoxicity against swiss mouse HMC after 48 hrs by MTT assay; conditions: read-out: LC50
In short: (§3)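 Uninfected host cells were exposed to compounds at 37°C for 2 days, with compound stocks in DMSO. Cells were Swiss mouse peritoneal macrophages or primary mouse embryo heart muscle cells (18-day embryos, trypsin/collagenase dissociated, gelatin-coated coverslips, DMEM with horse and fetal calf sera, chicken embryo extract). Viability was read by MTT at 490 nm to give LC50.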

Trypanosoma cruzi [8] = experiment: Antitrypanosomal activity against Trypanosoma cruzi amastigotes infected in mouse embryo heart muscle cells assessed as endocytic index at 40 uM; assay type: functional, organism-based
In short: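 Mouse embryo heart muscle cells (10^5/well) were plated on gelatin-coated coverslips and infected after 24 h with trypomastigotes at 10:1 parasite/host cell. After another 24 h, cultures were washed and exposed to compounds at 10–40 µM final. At intervals, cells were fixed in Bouin's solution and stained with Giemsa. Percent infection and endocytic index (parasites/100 cells) were counted, and IC50 was derived.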

Trypanosoma cruzi [9] = experiment: Antitrypanosomal activity against Trypanosoma cruzi infected in mouse assessed as decrease in mortality rate at 100 mg/kg, po after 6 days post infection; assay type: functional, organism-based; design: dose 100 mg/kg
In short: (§4)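 Male Swiss mice, 8–10 per group, infected i.p. with 10^4 bloodstream trypomastigotes. From dpi 6, mice received 10 consecutive daily gavage doses of 100 mg/kg in water with 10% Tween-80. Parasitemia was read daily on dpi 6–21 by the Pizzi-Brener method. Mortality was noted daily, and %CM at 40 dpi and M50 were calculated.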

[10] = Cytotoxicity against Swiss mouse peritoneal macrophages after 48 hrs by MTT assay; assay type: cell-based, Peritoneal macrophage cell; conditions: read-out: LC50; in short: as §3
Trypanosoma cruzi [11] = experiment: Antitrypanosomal activity against Trypanosoma cruzi trypomastigotes assessed as increase in vesicles size near the flagellar pocket at 17 uM after 24 hrs by Transmission electron microscopy; assay type: functional, organism-based
In short: (§5)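 Y-strain bloodstream trypomastigotes (5 × 10^6/ml) were treated for 24 h, washed in PBS, and fixed in 2.5% glutaraldehyde in 0.1 M cacodylate (pH 7.2). They were postfixed with OsO4/ferricyanide/CaCl2, dehydrated in acetone, and embedded in epoxy. Ultrathin sections were stained with uranyl acetate and lead citrate and examined by transmission EM.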

Trypanosoma cruzi [12] = experiment: Antitrypanosomal activity against Trypanosoma cruzi trypomastigotes assessed as parasite body rounding at 17 uM after 24 hrs by scanning electron microscopy; assay type: functional, organism-based
In short: (§6)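 Trypomastigotes (5 × 10^6/ml) were treated for 24 h and adhered to poly-L-lysine coverslips. They were fixed in 2.5% glutaraldehyde in 0.1 M cacodylate (pH 7.2) for 40 min and postfixed for 30 min in 1% OsO4, 0.8% ferricyanide and 2.5 mM CaCl2. Samples were acetone-dehydrated, critical-point dried, gold-coated (20 nm) and examined by scanning EM.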

Trypanosoma cruzi [13] = experiment: Antitrypanosomal activity against Trypanosoma cruzi infected in mouse assessed as decrease in parasitemia in blood at 100 mg/kg, po after 6 days post infection; assay type: functional; in short: as §4
Trypanosoma cruzi [14] = experiment: Antitrypanosomal activity against Trypanosoma cruzi Y infected in mouse assessed as decrease in parasitemia in blood at 200 mg/kg, po upto 40 days post infection; assay type: functional; design: scale not given: the % may be the effect or the level left
In short: (§7)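 Male Swiss mice (6–8 weeks, 18–20 g), 8–10 per group, infected i.p. with 10^4 bloodstream trypomastigotes (Y strain). On dpi 5, a single 200 mg/kg oral gavage dose was given in water with 10% Tween-80. Parasitemia was counted daily from dpi 6 to 21 by the Pizzi-Brener method. Body weight was recorded weekly. Mortality was recorded daily, and cumulative mortality at 40 dpi and M50 were calculated.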

Trypanosoma cruzi [15] = experiment: Antitrypanosomal activity against Trypanosoma cruzi trypomastigotes assessed as alteration in autophagosome-like structure formation at 17 uM after 24 hrs by Transmission electron microscopy; assay type: functional, organism-based; in short: as §5
Mus musculus [16] = experiment: Toxicity in mouse assessed as GOT level in blood at 400 mg/kg, po after 4 days; assay type: organism-based; design: dose 400 mg/kg, route oral; conditions: in vivo, 96 h; in short: as §1
Trypanosoma cruzi [17] = experiment: Antitrypanosomal activity against Trypanosoma cruzi Y infected in mouse assessed as decrease in mouse mortality at 200 mg/kg, po upto 40 days post infection; assay type: functional, organism-based; design: dose 200 mg/kg; in short: as §7
Trypanosoma cruzi [18] = experiment: Antitrypanosomal activity against Trypanosoma cruzi amastigotes infected in mouse peritoneal macrophages assessed as inhibition of infection after 3 day; assay type: functional, organism-based; conditions: 72 h; in short: as §2
Trypanosoma cruzi [19] = experiment: Antitrypanosomal activity against Trypanosoma cruzi amastigotes infected in mouse peritoneal macrophages assessed as inhibition of infection after 2 day; assay type: functional, organism-based; conditions: 48 h; in short: as §2
Trypanosoma cruzi [20] = experiment: Antitrypanosomal activity against Trypanosoma cruzi amastigotes infected in mouse peritoneal macrophages assessed as endocytic index after 3 day; assay type: functional, organism-based; conditions: 72 h; in short: as §2
Trypanosoma cruzi [21] = experiment: Antitrypanosomal activity against Trypanosoma cruzi amastigotes infected in mouse peritoneal macrophages assessed as endocytic index after 2 day; assay type: functional, organism-based; conditions: 48 h; in short: as §2
Trypanosoma cruzi [22] = experiment: Antitrypanosomal activity against Trypanosoma cruzi trypomastigotes assessed as shrinkage of cell surface and body at 11.6 uM after 24 hrs by scanning electron microscopy; assay type: functional, organism-based; in short: as §6
Trypanosoma cruzi [23] = experiment: Antitrypanosomal activity against Trypanosoma cruzi amastigotes infected in mouse peritoneal macrophages assessed as endocytic index after 1 day; assay type: functional, organism-based; conditions: 24 h; in short: as §2
Trypanosoma cruzi [24] = experiment: Antitrypanosomal activity against Trypanosoma cruzi trypomastigotes assessed as shortening of flagellum at 11.6 uM after 24 hrs by scanning electron microscopy; assay type: functional, organism-based; in short: as §6
Trypanosoma cruzi [25] = experiment: Antitrypanosomal activity against Trypanosoma cruzi amastigotes infected in mouse peritoneal macrophages assessed as inhibition of infection after 4 day; assay type: functional, organism-based; conditions: 96 h; in short: as §2
Trypanosoma cruzi [26] = experiment: Antitrypanosomal activity against Trypanosoma cruzi amastigotes infected in mouse peritoneal macrophages assessed as inhibition of infection after 1 day; assay type: functional, organism-based; conditions: 24 h; in short: as §2
[27] = Selectivity index, ratio of LC50 for mouse peritoneal macrophages to IC50 for inhibition of Trypanosoma cruzi amastigotes
In short: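 SI = LC50/IC50 in peritoneal macrophages. LC50 came from the 2-day MTT assay on uninfected macrophages. Cells were Bouin-fixed and Giemsa-stained, and endocytic index (parasites/100 cells) was counted. Three independent experiments.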

Trypanosoma cruzi [28] = experiment: Antitrypanosomal activity against Trypanosoma cruzi amastigotes infected in mouse peritoneal macrophages assessed as endocytic index after 4 day; assay type: functional, organism-based; conditions: 96 h; in short: as §2

Structure (SMILES) | Activity (Mus musculus [1]) | Activity (Mus musculus [2]) | Activity (Mus musculus [3]) | Activity (Trypanosoma cruzi [4]) | CC50 at 48 h [7] | Activity (Trypanosoma cruzi [8]) | Activity (Trypanosoma cruzi [9]) | CC50 at 48 h [10] | Activity (Trypanosoma cruzi [14]) | Activity (Mus musculus [16]) | Activity (Trypanosoma cruzi [17]) | also measured
Cn1c([N+](=O)[O-])cnc1-c1nnc(N/N=C\c2ccc(Br)cc2)s1 | 25.2 g | 27.9 U/L | 62.7 mg/dL | Active | > 120 µM | inactive | Active | > 60 µM | 60% | 118 U/L | Active | Activity (Trypanosoma cruzi [5]): inactive; Activity (Trypanosoma cruzi [6]): inactive; Activity (Trypanosoma cruzi [11]): Active; Activity (Trypanosoma cruzi [12]): Active; Activity (Trypanosoma cruzi [13]): inactive; Activity (Trypanosoma cruzi [15]): Active
Cn1c([N+](=O)[O-])cnc1-c1nnc(N/N=C\c2ccc(O)cc2)s1 | 25.5 g | 24.4 U/L | 58.6 mg/dL | Active | > 240 µM | inactive | inactive | > 100 µM | 50% | 76.6 U/L | Active | IC50 (Trypanosoma cruzi [18]): 6.2 µM; IC50 (Trypanosoma cruzi [19]): 6 µM; IC50 (Trypanosoma cruzi [20]): 3.2 µM; IC50 (Trypanosoma cruzi [21]): 2.9 µM; Activity (Trypanosoma cruzi [22]): Active; IC50 (Trypanosoma cruzi [23]): 5 µM; Activity (Trypanosoma cruzi [24]): Active; IC50 (Trypanosoma cruzi [25]): 1.7 µM; IC50 (Trypanosoma cruzi [26]): 7.1 µM; inhibition in vivo at 100 mg/kg (Trypanosoma cruzi [13]; 144 h): 46%; Ratio LC50/IC50 [27]: >41; IC50 (Trypanosoma cruzi [28]): 1.3 µM
